# Assay results: PubChem BioAssay AID624072 (Broad Institute, 2012)
# Active and inactive are the calls of the source.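 Rule for the calls: active = compounds whose fitted curve reaches a 35% growth drop at up to twice the top tested dose; inconclusive = flat curve with a 30 to 70% growth drop, or poor fit; inactive = opposite effect, flat curve, or crossing beyond the limit.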
# System: not listed separately
# Test: efflux-deficient P. aeruginosa PAK growth delay, dose response, whole organism, PAK mexAB-OprM mutant, OD600, EDDHA, dry powder, set 3 (AID 624072)
# Conditions: P. aeruginosa PAK mexAB-oprM, EDDHA, OD600 growth, 28 h; at 100 µM (top of the series)
# Procedure, shortened: (§1)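 Buffer or medium: succinate M9 plus 2 µM EDDHA. Test system: P. aeruginosa PAK ΔmexAB-oprM. Times: 28 h at 30 °C.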
row,Structure (SMILES),"activity change, negative = growth inhibition"
1,COCCNC(C#N)c1ccc(Cl)cc1 (stereo not given),-9.68% (inactive)

# System: P. aeruginosa PAK mexAB-oprM, EDDHA, OD600 growth, 28 h
# Test: as above
# Conditions: not given
# Procedure, shortened: as §1
row,Structure (SMILES),AC35
1,N#CC(c1ccc(Cl)cc1)c1cccc(C(F)(F)F)n1 (stereo not given),3.92 µM
2,CCCCC(c1ccc(Cl)cc1)c1nn[nH]n1 (stereo not given),97.2 µM
3,N#CC(c1cccc(C(F)(F)F)n1)c1ccc(Cl)cc1F (stereo not given),4.24 µM
4,N#CC(c1ccc(F)cc1)c1cccc(C(F)(F)F)n1 (stereo not given),3 µM
5,COCCC(C#N)c1ccc(F)cc1 (stereo not given),98.3 µM
6,N#CC(c1cccc(Cl)n1)c1ccc(Cl)cc1F (stereo not given),6.02 µM
7,N#CC(c1ccc(Cl)cc1)c1cccc(Cl)n1 (stereo not given),5.35 µM
8,N#CC(c1ccc(Cl)cc1)c1ncccc1Cl (stereo not given),6.94 µM
9,N#CC(c1ccc(Cl)cc1)c1ccc(Cl)cn1 (stereo not given),9.77 µM
